According to ChEMBL document CHEMBL4334522, “Optimization Strategy of Novel Peptide-Based Michael Acceptors for the Treatment of Human African Trypanosomiasis” (J Med Chem, 2019):
Calls of active or inactive are those of the source. The calls are words filed in the database; no cut-off is given here.

Tests used:
Rhodesain = Rhodesain (Trypanosoma brucei rhodesiense, UniProt Q95PM0); assay: Inhibition of Trypanosoma brucei rhodesiense rhodesain expressed in Pichia pastoris assessed as inhibition constant measured for 30 mins using Cbz-Phe-Arg-AMC as substrate by fluorescence assay
Outline: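 Recombinant rhodesain, continuous fluorimetric assay with Cbz-Phe-Arg-AMC at 10 µM, ex 380/em 460 nm, read 30 min at room temperature. Buffer: 50 mM sodium acetate pH 5.5, 5 mM EDTA, 200 mM NaCl, 0.005% Brij 35; enzyme buffer has 5 mM DTT. Seven inhibitor concentrations. kobs from progress-curve fits, hyperbolic fit gives Kiapp, corrected with Km 0.9 µM to Ki. Two independent assays in duplicate.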

[1] = molecular target: Rhodesain (Trypanosoma brucei rhodesiense) (UniProt Q95PM0); assay: Inhibition of Trypanosoma brucei rhodesiense rhodesain expressed in Pichia pastoris at 50 uM measured for 30 mins using Cbz-Phe-Arg-AMC as substrate by fluorescence assay relative to control
Outline: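 Recombinant rhodesain screened with inhibitor at 50 µM against an equivalent DMSO negative control. AMC release from 10 µM Cbz-Phe-Arg-AMC was followed continuously for 30 min.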

Procathepsin L [2] = molecular target: T1, Procathepsin L (Homo sapiens, UniProt P07711); assay: Inhibition of human Cathepsin L assessed as second order rate constant obtained from ratio of Kinact to Ki using Cbz-Phe-Arg-AMC as substrate by fluorescence assay
Target sequence in this assay (P07711 114-333 limits assumed): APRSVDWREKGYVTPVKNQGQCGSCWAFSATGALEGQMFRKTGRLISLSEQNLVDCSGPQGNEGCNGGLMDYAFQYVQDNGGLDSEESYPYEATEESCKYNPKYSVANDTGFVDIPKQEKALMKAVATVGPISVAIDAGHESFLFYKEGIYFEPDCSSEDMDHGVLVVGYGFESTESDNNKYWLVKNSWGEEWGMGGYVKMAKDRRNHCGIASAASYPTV

Procathepsin L [3] = molecular target: T1, Procathepsin L; assay: Inhibition of human Cathepsin L assessed as inhibition constant using Cbz-Phe-Arg-AMC as substrate by fluorescence assay
Target sequence in this assay (P07711 whole entry): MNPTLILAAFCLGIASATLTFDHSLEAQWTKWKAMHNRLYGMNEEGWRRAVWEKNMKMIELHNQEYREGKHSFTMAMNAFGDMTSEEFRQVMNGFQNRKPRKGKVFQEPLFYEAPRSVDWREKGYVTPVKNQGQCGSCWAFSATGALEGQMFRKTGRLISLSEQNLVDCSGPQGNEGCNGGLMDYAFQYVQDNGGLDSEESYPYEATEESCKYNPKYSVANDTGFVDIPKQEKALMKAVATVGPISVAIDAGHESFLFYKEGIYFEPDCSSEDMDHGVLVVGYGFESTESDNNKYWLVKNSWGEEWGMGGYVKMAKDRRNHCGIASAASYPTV

[4] = molecular target: Rhodesain (Trypanosoma brucei rhodesiense) (UniProt Q95PM0); assay: Inhibition of Trypanosoma brucei rhodesiense rhodesain expressed in Pichia pastoris assessed as first-order rate constant measured for 30 mins using Cbz-Phe-Arg-AMC as substrate by fluorescence assay
Outline: (§1)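 Continuous rhodesain assay using 7 inhibitor concentrations spanning minimal to full inhibition, with 10 µM Cbz-Phe-Arg-AMC. Buffer: 50 mM sodium acetate pH 5.5, 5 mM EDTA, 200 mM NaCl, 0.005% Brij 35; enzyme buffer had 5 mM DTT instead. Read at room temperature for 30 min, ex 380/em 460 nm. kobs came from fitting progress curves to F = A(1−exp(−kobs·t)) + B. Fitting kobs against [I] hyperbolically gave kinac and Kiapp. Kiapp was corrected by (1+[S]/Km) with Km 0.9 µM, and k2nd = kinac/Ki. Each assay was run twice in duplicate.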

[5] = molecular target: Rhodesain (Trypanosoma brucei rhodesiense) (UniProt Q95PM0); assay: Inhibition of Trypanosoma brucei rhodesiense rhodesain expressed in Pichia pastoris assessed as second order rate constant obtained from ratio of Kinact to Ki measured for 30 mins using Cbz-Phe-Arg-AMC as substrate by fluorescence assay; outline: as §1
Procathepsin L [6] = molecular target: T1, Procathepsin L; assay: Inhibition of human Cathepsin L assessed as first-order rate constant using Cbz-Phe-Arg-AMC as substrate by fluorescence assay
Target sequence in this assay (P07711 114-333 limits assumed): as the sequence (P07711 114-333 limits assumed) above

[7] = tested on: Trypanosoma brucei brucei; assay: Antitrypanosomal activity against blood stage form of Trypanosoma brucei brucei 449 incubated for 48 hrs by ATPlite assay; type: functional, organism-based; details: Trypanosoma brucei, 449, 48 h
Outline: (§2)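 Bloodstream-form T. b. brucei 449 (Lister 427 descendant) cultured in HMI-9 with 10% FCS, penicillin/streptomycin and 0.2 µg/mL phleomycin at 37°C, 5% CO2. Cells seeded at 2500 cells/mL. Compounds from 5 mM stocks were serially diluted 1:2 to give 16.7 µM to 32.5 nM final. Controls: 0.3% DMSO (negative) and 10% DMSO (positive). Incubated 24 h or 48 h, in two separate triplicates. Viability read by ATPlite luminescence; EC50 taken from dose-response curves.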

[8] = tested on: Trypanosoma brucei brucei; assay: Antitrypanosomal activity against blood stage form of Trypanosoma brucei brucei 449 incubated for 24 hrs by ATPlite assay; type: functional, organism-based; details: Trypanosoma brucei, 449, 24 h; outline: as §2
[9] = molecular target: Rhodesain (Trypanosoma brucei rhodesiense) (UniProt Q95PM0); assay: Irreversible inhibition of Trypanosoma brucei rhodesiense rhodesain expressed in Pichia pastoris at 0.005 to 0.5 nM measured for 30 mins using Cbz-Phe-Arg-AMC as substrate by fluorescence assay; outline: as §1

Sequence of Rhodesain (Trypanosoma brucei rhodesiense) (Q95PM0 1-450): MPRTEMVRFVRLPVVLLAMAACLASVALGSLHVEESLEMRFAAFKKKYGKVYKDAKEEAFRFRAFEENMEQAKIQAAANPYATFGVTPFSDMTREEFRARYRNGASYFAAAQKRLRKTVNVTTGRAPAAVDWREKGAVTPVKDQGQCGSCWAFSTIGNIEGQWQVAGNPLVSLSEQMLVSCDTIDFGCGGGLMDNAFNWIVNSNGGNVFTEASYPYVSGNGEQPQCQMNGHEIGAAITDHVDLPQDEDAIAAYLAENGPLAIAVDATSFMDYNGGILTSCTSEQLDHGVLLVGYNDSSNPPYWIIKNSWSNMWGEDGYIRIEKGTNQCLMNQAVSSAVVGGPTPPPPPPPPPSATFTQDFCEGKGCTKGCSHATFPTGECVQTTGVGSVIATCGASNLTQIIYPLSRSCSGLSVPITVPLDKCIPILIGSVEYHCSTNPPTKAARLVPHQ
Sequence of Rhodesain (Q95PM0 whole entry): as the sequence (Q95PM0 1-450) above

SMILES | Ki (Rhodesain) [nM] | inhibition [1] [%] | K (Procathepsin L [2]) [×10³ /M/min] | Ki (Procathepsin L [3]) [nM] | Kinact [4] [min⁻¹] | K [5] [×10³ /M/min] | Kinact (Procathepsin L [6]) [min⁻¹] | EC50 [7] [nM] | EC50 [8] [nM] | inhibition [9]
CCC(=O)/C=C/[C@H](CCc1ccccc1)NC(=O)[C@H](Cc1ccccc1)NC(=O)OCc1ccccc1 | 0.5 | 85 to 100 | 67 | 108 | 0.00082 | 1800 | 0.0071 | – | – | –
CC(=O)/C=C/[C@H](CCc1ccccc1)NC(=O)[C@H](CCc1ccccc1)NC(=O)OCc1ccccc1 | 5.54 | 85 to 100 | 12 | 453 | 0.00072 | 137 | 0.0056 | 440 | 550 | –
CC(=O)/C=C/[C@H](CCc1ccccc1)NC(=O)[C@H](Cc1ccccc1)NC(=O)c1cc(F)cc(F)c1 | 0.015 | 85 to 100 | 156 | 14.8 | 0.0016 | 113000 | 0.0022 | 3400 | 4000 | –
CC(=O)/C=C/[C@H](CCc1ccccc1)NC(=O)[C@H](Cc1ccccc1)NC(=O)Cc1ccc2c(c1)OCO2 | 2.1 | 85 to 100 | 59 | 90.3 | 0.00085 | 435 | 0.0053 | – | – | –
CC(=O)/C=C/[C@H](CCc1ccccc1)NC(=O)[C@H](Cc1ccccc1)NC(=O)c1ccc2c(c1)OCCO2 | 0.74 | 85 to 100 | 102 | 78.2 | 0.0043 | 7200 | 0.0076 | – | – | –
CC(=O)/C=C/[C@H](CCc1ccccc1)NC(=O)[C@H](Cc1ccccc1)NC(=O)N1CCN(C)CC1 | 1.8 | 85 to 100 | 31 | 158 | 0.00042 | 266 | 0.0047 | – | – | –
CC(=O)/C=C/[C@H](CCc1ccccc1)NC(=O)[C@H](Cc1ccccc1)NC(=O)c1ccc(F)cc1F | 0.0006 | 85 to 100 | 52 | 35 | 7e-05 | 107000 | 0.0015 | 670 | 740 | –
CC(=O)/C=C/[C@H](CCc1ccccc1)NC(=O)[C@H](Cc1ccccc1)NC(=O)c1c(F)cccc1F | 0.0076 | 85 to 100 | 8.9 | 230 | 0.0012 | 151000 | 0.002 | – | – | –
CC(=O)/C=C/[C@H](CCc1ccccc1)NC(=O)[C@H](Cc1ccccc1)NC(=O)c1cccc(F)c1 | 0.023 | 85 to 100 | 41 | 47 | 0.0032 | 149000 | 0.0019 | – | – | –
CC(=O)/C=C/[C@H](CCc1ccccc1)NC(=O)[C@H](Cc1ccccc1)NC(=O)c1ccc(C(F)(F)F)cc1 | 0.0044 | 85 to 100 | 380 | 4.1 | 0.00075 | 175000 | 0.0015 | – | – | –
CC(=O)/C=C/[C@H](CCc1ccccc1)NC(=O)[C@H](Cc1ccccc1)NC(=O)c1ccc(F)cc1 | 0.0011 | 85 to 100 | 1230 | 1.5 | 0.0009 | 881000 | 0.0018 | 3600 | 5100 | Active
CC(=O)/C=C/[C@H](CCc1ccccc1)NC(=O)[C@H](Cc1ccccc1)NC(=O)c1ccc2c(c1)OCO2 | 0.034 | 85 to 100 | 157 | 10.2 | 0.0005 | 15300 | 0.0016 | 3700 | 5000 | –
CC(=O)/C=C/[C@H](CCc1ccccc1)NC(=O)[C@H](Cc1ccccc1)NC(=O)N1CCOCC1 | 3.1 | 85 to 100 | 23 | 175 | 0.00049 | 157 | 0.0039 | – | – | –
CC(=O)/C=C/[C@H](CCc1ccccc1)NC(=O)[C@H](Cc1ccccc1)NC(=O)c1ccccc1F | 0.003 | 85 to 100 | 313 | 5.3 | 0.0006 | 230000 | 0.0011 | – | – | –
CC(=O)/C=C/[C@H](CCc1ccccc1)NC(=O)[C@H](Cc1ccccc1)NC(=O)c1ccc(Cl)cc1 | 0.029 | 85 to 100 | 3030 | 0.6 | 0.0008 | 29300 | 0.0018 | 3200 | 4800 | –
